Values belong to the molecule of their own block, whether it stands above or below them. Calls of active or inactive are those of the source. No cut-off for these calls is given here.
How the values were obtained:
[1] = molecular target: T1, Tyrosine-protein kinase JAK3 (Homo sapiens, UniProt P52333); assay: Inhibition of recombinant JAK3
T1 sequence (P52333 whole entry): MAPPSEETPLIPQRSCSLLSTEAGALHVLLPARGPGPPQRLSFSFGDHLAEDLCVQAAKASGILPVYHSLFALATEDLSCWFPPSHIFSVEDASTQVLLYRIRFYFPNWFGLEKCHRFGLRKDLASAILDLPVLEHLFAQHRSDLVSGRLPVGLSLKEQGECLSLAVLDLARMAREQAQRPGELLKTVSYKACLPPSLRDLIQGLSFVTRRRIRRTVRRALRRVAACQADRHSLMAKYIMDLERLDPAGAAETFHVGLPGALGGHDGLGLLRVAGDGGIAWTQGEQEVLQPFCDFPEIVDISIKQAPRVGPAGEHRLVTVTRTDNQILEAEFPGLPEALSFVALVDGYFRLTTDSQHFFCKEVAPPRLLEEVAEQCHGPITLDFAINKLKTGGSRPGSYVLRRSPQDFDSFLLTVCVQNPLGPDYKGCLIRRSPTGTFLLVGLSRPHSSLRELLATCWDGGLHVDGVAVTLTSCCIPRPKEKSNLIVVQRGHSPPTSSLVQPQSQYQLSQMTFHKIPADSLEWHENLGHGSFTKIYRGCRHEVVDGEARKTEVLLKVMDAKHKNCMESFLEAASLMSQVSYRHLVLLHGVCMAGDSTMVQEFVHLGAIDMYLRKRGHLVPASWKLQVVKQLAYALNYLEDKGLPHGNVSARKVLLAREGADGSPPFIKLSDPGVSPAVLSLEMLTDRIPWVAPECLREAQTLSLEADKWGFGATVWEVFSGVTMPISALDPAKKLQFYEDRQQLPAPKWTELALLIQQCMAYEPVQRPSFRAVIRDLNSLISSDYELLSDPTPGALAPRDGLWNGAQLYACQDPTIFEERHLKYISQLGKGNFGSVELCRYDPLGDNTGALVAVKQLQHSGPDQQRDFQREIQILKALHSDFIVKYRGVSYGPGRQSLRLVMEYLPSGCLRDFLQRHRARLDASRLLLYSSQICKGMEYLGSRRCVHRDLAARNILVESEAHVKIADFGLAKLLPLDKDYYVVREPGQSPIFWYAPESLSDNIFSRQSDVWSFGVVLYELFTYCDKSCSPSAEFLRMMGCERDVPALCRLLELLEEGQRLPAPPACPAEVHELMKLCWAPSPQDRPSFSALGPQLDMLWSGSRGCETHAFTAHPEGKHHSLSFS

[2] = molecular target: T1, Tyrosine-protein kinase JAK3; assay: Inhibition of JAK3 in […] assessed as inhibition of IL2-induced STAT5 phosphorylation by flow cytometry; format: cell-based
BaF3 = assay: Antitumor activity against JAK2 V617F mutant harboring mouse sBA/F3 cells xenografted in BALB/c mouse assessed as reduced splenomegaly at 15 mg/kg, po bid for 32 days; format: functional, organism-based; design: dose 15 mg/kg
In short: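 Leukemia induced in BALB/c mice (n = 12/group) by iv injection of 1 million mJAK2(V617F)-Ba/F3 cells. Dosing began 1 week after implantation: 15 mg/kg oral gavage b.i.d. as a suspension in 5% methylcellulose, or vehicle alone, until day 32 or moribundity. Spleens were harvested and weighed after sacrifice on day 32.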

[3] = molecular target: Tyrosine-protein kinase JAK2 (Homo sapiens, UniProt O60674); assay: Inhibition of recombinant JAK2
[4] = Cmax in CB17 mouse at 9 mg/kg, iv by LC/MS/MS method; format: ADME, organism-based; design: dose 9 mg/kg, route intravenous; conditions: in vivo
In short: (§1)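 Male Charles River Sprague-Dawley rats and Fox Chase SCID (CB-17) mice, dosed iv or po. Plasma drug concentrations measured by a specific LC/MS/MS method. Pharmacokinetic parameters are reported as mean values.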

[5] = Cmax in Sprague-Dawley rat at 10 mg/kg, po by LC/MS/MS method; format: ADME, organism-based; design: dose 10 mg/kg, route oral; conditions: in vivo; in short: as §1
[6] = Cmax in Sprague-Dawley rat at 1.8 mg/kg, iv by LC/MS/MS method; format: ADME, organism-based; design: dose 1.8 mg/kg, route intravenous; conditions: in vivo; in short: as §1
[7] = molecular target: Mast/stem cell growth factor receptor Kit (Homo sapiens, UniProt P10721); assay: Inhibition of cKit
[8] = Half life in CB17 mouse at 9 mg/kg, iv by LC/MS/MS method; format: ADME, organism-based; design: dose 9 mg/kg, route intravenous; conditions: in vivo; in short: as §1
[9] = Clearance in Sprague-Dawley rat at 1.8 mg/kg, iv by LC/MS/MS method; format: ADME, organism-based; design: dose 1.8 mg/kg, route intravenous; conditions: in vivo; in short: as §1
[10] = AUC (0 to infinity) in Sprague-Dawley rat at 10 mg/kg, po by LC/MS/MS method; format: ADME, organism-based; design: time infinity, dose 10 mg/kg, route oral; conditions: plasma; in short: as §1
[11] = molecular target: ALK tyrosine kinase receptor (Homo sapiens, UniProt Q9UM73); assay: Inhibition of ALK
[12] = AUC (0 to infinity) in CB17 mouse at 9 mg/kg, iv by LC/MS/MS method; format: ADME, organism-based; design: time infinity, dose 9 mg/kg, route intravenous; conditions: plasma; in short: as §1
[13] = Oral bioavailability in Sprague-Dawley rat at 10 mg/kg by LC/MS/MS method; format: ADME, organism-based; conditions: in vivo; in short: as §1
[14] = Cmax in CB17 mouse at 10 mg/kg, po by LC/MS/MS method; format: ADME, organism-based; design: dose 10 mg/kg, route oral; conditions: in vivo; in short: as §1
[15] = Half life in Sprague-Dawley rat at 10 mg/kg, po by LC/MS/MS method; format: ADME, organism-based; design: dose 10 mg/kg, route oral; conditions: in vivo; in short: as §1
[16] = Volume of distribution at steady state in Sprague-Dawley rat at 1.8 mg/kg, iv by LC/MS/MS method; format: ADME, organism-based; design: dose 1.8 mg/kg, route intravenous; conditions: in vivo, read-out: Vdss; in short: as §1
Mus musculus = assay: Improvement in survival of BALB/c mouse xenografted with JAK2 V617F mutant harboring mouse Ba/F3 cells assessed as survival days at 15 mg/kg, po bid for 32 days; format: functional, BaF3
In short: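 BALB/c mice (n = 12/group) received one million mJAK2-Ba/F3 cells (murine Ba/F3 carrying mutant V617F JAK2) intravenously. Treatment started 1 week after implantation. Dosing was 15 mg/kg by oral gavage twice daily as a suspension in 5% methylcellulose, with a vehicle-only control group. Dosing continued until day 32 or moribundity. Survival was shown as Kaplan-Meier plots, and unrelated cage deaths were censored.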

[17] = Half life in Sprague-Dawley rat at 1.8 mg/kg, iv by LC/MS/MS method; format: ADME, organism-based; design: dose 1.8 mg/kg, route intravenous; conditions: in vivo; in short: as §1
[18] = molecular target: T2, Mitogen-activated protein kinase kinase kinase kinase 2 (Homo sapiens, UniProt Q12851); assay: Inhibition of GCK
T2 sequence (Q12851 whole entry): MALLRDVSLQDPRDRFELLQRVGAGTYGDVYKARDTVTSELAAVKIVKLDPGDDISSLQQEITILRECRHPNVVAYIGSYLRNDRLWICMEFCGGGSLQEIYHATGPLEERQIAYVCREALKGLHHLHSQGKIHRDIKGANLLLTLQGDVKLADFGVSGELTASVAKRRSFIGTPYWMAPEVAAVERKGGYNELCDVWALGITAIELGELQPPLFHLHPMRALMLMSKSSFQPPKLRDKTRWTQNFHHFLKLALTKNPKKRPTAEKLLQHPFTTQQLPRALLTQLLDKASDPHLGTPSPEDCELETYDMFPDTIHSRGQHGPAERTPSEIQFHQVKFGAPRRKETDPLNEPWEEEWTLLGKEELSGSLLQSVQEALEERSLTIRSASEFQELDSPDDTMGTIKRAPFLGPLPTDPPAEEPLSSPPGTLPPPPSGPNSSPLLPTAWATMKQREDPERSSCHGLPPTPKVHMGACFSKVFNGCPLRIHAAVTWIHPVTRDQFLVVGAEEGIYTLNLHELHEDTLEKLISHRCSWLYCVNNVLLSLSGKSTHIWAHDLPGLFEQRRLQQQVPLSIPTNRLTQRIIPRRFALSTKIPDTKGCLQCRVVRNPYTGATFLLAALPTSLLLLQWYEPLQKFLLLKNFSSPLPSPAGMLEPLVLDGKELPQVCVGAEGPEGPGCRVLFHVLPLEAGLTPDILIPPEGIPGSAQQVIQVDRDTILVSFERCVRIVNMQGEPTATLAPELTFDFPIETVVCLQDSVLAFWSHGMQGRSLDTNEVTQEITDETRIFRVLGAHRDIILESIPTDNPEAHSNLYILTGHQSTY

[19] = Oral bioavailability life in CB17 mouse at 10 mg/kg by LC/MS/MS method; format: ADME, organism-based; conditions: in vivo; in short: as §1
[20] = Half life in CB17 mouse at 10 mg/kg, po by LC/MS/MS method; format: ADME, organism-based; design: dose 10 mg/kg, route oral; conditions: in vivo; in short: as §1
[21] = Clearance in CB17 mouse at 9 mg/kg, iv by LC/MS/MS method; format: ADME, organism-based; design: dose 9 mg/kg, route intravenous; conditions: in vivo; in short: as §1
[22] = Tmax in Sprague-Dawley rat at 10 mg/kg, po by LC/MS/MS method; format: ADME, organism-based; design: dose 10 mg/kg, route oral; conditions: in vivo; in short: as §1
[23] = AUC (0 to infinity) in Sprague-Dawley rat at 1.8 mg/kg, iv by LC/MS/MS method; format: ADME, organism-based; design: time infinity, dose 1.8 mg/kg, route intravenous; conditions: plasma; in short: as §1
[24] = Volume of distribution at steady state in CB17 mouse at 9 mg/kg, iv by LC/MS/MS method; format: ADME, organism-based; design: dose 9 mg/kg, route intravenous; conditions: in vivo, read-out: Vdss; in short: as §1
[25] = Tmax in CB17 mouse at 10 mg/kg, po by LC/MS/MS method; format: ADME, organism-based; design: dose 10 mg/kg, route oral; conditions: in vivo; in short: as §1
[26] = AUC (0 to infinity) in CB17 mouse at 10 mg/kg, po by LC/MS/MS method; format: ADME, organism-based; design: time infinity, dose 10 mg/kg, route oral; conditions: plasma; in short: as §1

Chain of Tyrosine-protein kinase JAK2 (O60674 whole entry): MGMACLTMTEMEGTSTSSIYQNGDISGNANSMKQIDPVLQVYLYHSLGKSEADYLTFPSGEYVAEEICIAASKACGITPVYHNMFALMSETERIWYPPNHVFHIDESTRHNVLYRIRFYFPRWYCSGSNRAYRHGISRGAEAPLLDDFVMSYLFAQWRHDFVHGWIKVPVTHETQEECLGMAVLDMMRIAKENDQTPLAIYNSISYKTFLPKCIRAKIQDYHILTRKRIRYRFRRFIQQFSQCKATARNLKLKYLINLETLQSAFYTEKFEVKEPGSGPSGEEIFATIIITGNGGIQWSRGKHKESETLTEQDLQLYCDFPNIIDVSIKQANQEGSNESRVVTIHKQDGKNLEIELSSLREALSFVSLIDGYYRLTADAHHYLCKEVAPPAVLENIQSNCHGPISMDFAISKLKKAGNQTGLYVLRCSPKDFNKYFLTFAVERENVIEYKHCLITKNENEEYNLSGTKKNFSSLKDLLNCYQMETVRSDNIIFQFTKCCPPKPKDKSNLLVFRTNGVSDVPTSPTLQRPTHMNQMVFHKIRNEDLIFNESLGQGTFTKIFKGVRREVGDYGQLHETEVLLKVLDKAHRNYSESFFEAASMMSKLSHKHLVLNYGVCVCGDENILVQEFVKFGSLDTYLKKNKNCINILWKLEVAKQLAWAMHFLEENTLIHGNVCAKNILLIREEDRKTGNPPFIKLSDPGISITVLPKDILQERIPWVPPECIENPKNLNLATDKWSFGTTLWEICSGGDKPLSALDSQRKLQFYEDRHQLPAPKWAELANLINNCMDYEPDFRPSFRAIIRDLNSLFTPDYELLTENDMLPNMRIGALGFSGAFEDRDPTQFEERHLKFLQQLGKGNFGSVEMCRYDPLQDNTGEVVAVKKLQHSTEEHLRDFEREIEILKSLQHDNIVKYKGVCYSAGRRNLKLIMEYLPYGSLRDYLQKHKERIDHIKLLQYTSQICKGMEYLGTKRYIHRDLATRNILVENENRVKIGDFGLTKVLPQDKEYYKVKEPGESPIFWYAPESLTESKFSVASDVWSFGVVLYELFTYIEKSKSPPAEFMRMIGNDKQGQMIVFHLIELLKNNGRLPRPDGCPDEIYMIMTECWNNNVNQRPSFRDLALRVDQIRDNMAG
Chain of Mast/stem cell growth factor receptor Kit (P10721 whole entry): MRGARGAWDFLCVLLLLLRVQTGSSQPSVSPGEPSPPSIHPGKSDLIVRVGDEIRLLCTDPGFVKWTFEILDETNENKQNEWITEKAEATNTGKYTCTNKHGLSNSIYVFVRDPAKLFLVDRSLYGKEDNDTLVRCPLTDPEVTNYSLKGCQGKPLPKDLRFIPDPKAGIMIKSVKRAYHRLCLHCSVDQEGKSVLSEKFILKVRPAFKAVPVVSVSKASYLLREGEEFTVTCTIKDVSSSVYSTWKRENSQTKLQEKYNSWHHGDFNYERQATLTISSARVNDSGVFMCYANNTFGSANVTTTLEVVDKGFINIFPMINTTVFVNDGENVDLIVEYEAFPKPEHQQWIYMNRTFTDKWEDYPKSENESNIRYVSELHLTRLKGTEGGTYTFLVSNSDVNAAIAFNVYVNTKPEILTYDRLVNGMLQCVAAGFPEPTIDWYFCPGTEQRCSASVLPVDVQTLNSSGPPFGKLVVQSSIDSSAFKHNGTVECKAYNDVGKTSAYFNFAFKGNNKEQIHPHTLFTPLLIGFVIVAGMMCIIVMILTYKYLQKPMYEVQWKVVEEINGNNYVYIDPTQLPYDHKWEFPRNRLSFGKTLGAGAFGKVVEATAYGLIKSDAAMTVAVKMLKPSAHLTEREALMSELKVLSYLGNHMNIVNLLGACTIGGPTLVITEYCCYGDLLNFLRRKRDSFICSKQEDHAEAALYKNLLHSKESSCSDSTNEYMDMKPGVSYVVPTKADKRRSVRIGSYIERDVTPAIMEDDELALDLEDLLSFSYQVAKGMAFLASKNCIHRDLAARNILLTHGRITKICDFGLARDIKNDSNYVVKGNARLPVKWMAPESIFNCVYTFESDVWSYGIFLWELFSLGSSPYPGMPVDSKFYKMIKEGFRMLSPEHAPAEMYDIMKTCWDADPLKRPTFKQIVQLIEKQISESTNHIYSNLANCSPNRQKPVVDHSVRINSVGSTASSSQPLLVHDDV
Chain of ALK tyrosine kinase receptor (Q9UM73 whole entry): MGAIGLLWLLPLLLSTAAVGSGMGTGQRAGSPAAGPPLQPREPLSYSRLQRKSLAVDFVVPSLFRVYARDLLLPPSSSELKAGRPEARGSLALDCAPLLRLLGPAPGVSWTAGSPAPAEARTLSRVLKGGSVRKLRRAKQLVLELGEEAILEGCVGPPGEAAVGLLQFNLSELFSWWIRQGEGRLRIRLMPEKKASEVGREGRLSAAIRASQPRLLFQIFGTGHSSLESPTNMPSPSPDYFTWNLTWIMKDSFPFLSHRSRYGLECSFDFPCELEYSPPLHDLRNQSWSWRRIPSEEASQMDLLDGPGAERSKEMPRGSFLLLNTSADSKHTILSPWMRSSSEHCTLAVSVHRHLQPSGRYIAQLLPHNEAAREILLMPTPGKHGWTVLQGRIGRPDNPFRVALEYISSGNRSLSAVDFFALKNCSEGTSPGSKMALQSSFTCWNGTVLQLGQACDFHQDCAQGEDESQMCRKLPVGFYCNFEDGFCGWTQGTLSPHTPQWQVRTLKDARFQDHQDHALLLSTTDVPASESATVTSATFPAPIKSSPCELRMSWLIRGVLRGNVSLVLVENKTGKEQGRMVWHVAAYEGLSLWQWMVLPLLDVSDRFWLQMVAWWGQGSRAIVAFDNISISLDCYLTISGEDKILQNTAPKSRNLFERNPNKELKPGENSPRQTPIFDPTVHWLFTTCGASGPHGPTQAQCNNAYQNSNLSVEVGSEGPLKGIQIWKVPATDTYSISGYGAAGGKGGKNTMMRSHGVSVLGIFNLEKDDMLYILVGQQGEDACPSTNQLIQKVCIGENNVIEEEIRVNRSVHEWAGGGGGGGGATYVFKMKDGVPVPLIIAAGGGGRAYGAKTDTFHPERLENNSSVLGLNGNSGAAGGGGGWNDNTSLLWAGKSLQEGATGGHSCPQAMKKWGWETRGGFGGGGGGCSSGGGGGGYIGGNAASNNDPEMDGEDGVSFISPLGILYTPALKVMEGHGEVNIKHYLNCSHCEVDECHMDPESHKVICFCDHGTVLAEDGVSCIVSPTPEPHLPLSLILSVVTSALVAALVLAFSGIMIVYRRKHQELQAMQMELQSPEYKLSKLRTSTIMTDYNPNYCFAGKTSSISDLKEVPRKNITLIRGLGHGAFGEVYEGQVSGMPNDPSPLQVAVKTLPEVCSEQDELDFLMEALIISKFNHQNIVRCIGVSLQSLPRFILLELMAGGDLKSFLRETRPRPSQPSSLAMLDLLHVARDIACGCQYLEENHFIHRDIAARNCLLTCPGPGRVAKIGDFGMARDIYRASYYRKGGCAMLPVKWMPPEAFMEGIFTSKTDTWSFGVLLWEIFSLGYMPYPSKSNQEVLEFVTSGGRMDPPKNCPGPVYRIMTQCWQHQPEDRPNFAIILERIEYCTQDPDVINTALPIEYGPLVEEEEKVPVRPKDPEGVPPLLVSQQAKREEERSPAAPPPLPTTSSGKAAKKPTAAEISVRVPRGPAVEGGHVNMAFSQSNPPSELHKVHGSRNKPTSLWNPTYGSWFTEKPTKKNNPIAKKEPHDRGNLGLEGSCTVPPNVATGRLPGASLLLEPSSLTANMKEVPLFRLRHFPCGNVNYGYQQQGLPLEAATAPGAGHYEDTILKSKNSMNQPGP

SMILES: O=C1Nc2ccccc2-c2ccnc3[nH]cc(c23)C1c1ccc(O)cc1 (single isomer, unassigned; atropisomer 1)
Ki [1]: 5.5 nM
IC50 [2]: 1530 nM

SMILES: O=C1Nc2ccccc2-c2ccnc3[nH]cc(c23)C1c1ccc(O)cc1 (single isomer, unassigned; atropisomer 2)
Ki [1]: 6 nM

SMILES: O=C1Nc2ccccc2-c2ccnc3[nH]cc(c23)C1c1ccc(O)cc1 (stereo not given) [listing 1 of 2 here]
Activity (BaF3): Active

Ki [3]: 260 nM
SMILES: Clc1cnc2[nH]cc(-c3ccccc3)c2c1

SMILES: O=C1Nc2ccccc2-c2ccnc3[nH]cc(c23)C1c1ccc(O)cc1 (stereo not given) [listing 2 of 2 here]
Cmax [4]: 7300 ng/mL
Cmax [5]: 1080 ng/mL
Cmax [6]: 700 ng/mL
Ki [7]: 190 nM
half-life [8]: 2.7 h
clearance [9]: 23.8 mL/min/kg
AUC(0-inf) [10]: 7700 ng·h/mL
Ki [11]: 17 nM
AUC(0-inf) [12]: 12500 ng·h/mL
bioavailability [13]: 100%
Cmax [14]: 1000 ng/mL
half-life [15]: 3.6 h
Vd [16]: 5.7 L/kg
Survival (Mus musculus): 32 days
half-life [17]: 3.4 h
IC50 [18]: 340 nM
bioavailability [19]: 66.1%
half-life [20]: 3.2 h
clearance [21]: 12.1 mL/min/kg
Tmax [22]: 3 h
AUC(0-inf) [23]: 1260 ng·h/mL
Vd [24]: 2.3 L/kg
Tmax [25]: 2 h
AUC(0-inf) [26]: 8300 ng·h/mL

SMILES: c1ccc(-c2ncnc3[nH]ccc23)cc1
Ki [3]: 480 nM
